Experimental data from different studies.
Compare with care: the assays were run in different laboratories.
Target: Cyclin-dependent kinase 7 (CDK7, Homo sapiens, UniProt P50613)

Compound | observed | method | concentration | remaining binding [%]
O=C(c1ccc(Nc2nccc(-c3cc4ccccc4s3)n2)cc1)N1CCC(N2CCCC2)CC1 | binding | competition with immobilised ligand | 1 µM | 12
C=CC(=O)N1CCC(C(=O)NCC(=O)N2CCN(c3nc(-c4cnc(N)nc4C(F)F)nc(N4CCOCC4)n3)CC2)CC1 | binding | competition with immobilised ligand | 1 µM | 94
C[C@@H]1CCN(c2nccc(-c3cnn4ncccc34)n2)C1 | binding |  | 1 µM | 35
FC(F)(F)Oc1cccc(-c2cnc3ccc(-c4ccncc4)nn23)c1 | cell-free assay | competition with immobilised ligand | 5 µM | 0.85
CN(C)c1ncnc(-c2ccc3nc(Nc4cc(CN5CCN(C(=O)CC(F)(F)F)CC5)ccn4)[nH]c3c2)c1Cl | cell-free assay | competition with immobilised ligand | 1 µM | 80
COC(=O)Nc1nc2ccc(C(=O)c3ccccc3)cc2[nH]1 | cell-free assay | competition with immobilised ligand | 10 µM | 11
COc1cnc(Nc2cccc(S(N)(=O)=O)c2)nc1N1CCN(c2ccccc2)CC1 | binding | competition with immobilised ligand | 1 µM | 84
O=S(=O)(NC1CCC(c2cc(F)ccc2F)(S(=O)(=O)c2ccc(Cl)cc2)CC1)C(F)(F)F (centres unmarked) | cell-free assay | competition with immobilised ligand | 1 µM | 100
COc1ccnn2ncc(-c3ccnc(N(C)C)n3)c12 | binding |  | 1 µM | 85
O=C(NCC1CCOCC1)c1n[nH]cc1NC(=O)c1c(F)cccc1F | binding | competition with immobilised ligand | 1 µM | 31
Cn1nc(C(F)(F)F)cc1-c1cnc(N2CCc3cc(S(=O)(=O)Nc4c(F)cc(Cl)cc4F)cc(N4CCCC4=O)c32)nc1 | cell-free assay | competition with immobilised ligand | 1 µM | 75
O=C(NCCCN1CCOCC1)c1ccc(Nc2ncc(Cl)c(-c3ccc(Cl)s3)n2)cc1 | binding | competition with immobilised ligand | 1 µM | 2.5
COc1cnc(Nc2cccc(S(N)(=O)=O)c2)nc1N1CCN(c2ccccc2)C(=O)C1 | binding | competition with immobilised ligand | 1 µM | 73
N[C@@H]1CCN(c2nccc(-c3cnn4ncccc34)n2)C1 | binding |  | 1 µM | 21
CS(=O)(=O)NCC[C@H](NC(=O)c1cncc2c1cnn2-c1ccc(F)cc1)c1ccnc(S(C)(=O)=O)c1 | cell-free assay | competition with immobilised ligand | 1 µM | 100
O=C(c1ccc(Nc2ncc(Cl)c(-c3ccc(Cl)s3)n2)cc1)N1CCC(N2CCCC2)CC1 | binding | competition with immobilised ligand | 1 µM | 0.55
O=C(O)[C@@H]1[C@@H](Cn2nnc3ccccc3c2=O)CC[C@H]1C(=O)c1ccc(OCCC2CCOCC2)cc1 | cell-free assay | competition with immobilised ligand | 1 µM | 86
CN(C)c1nccc(-c2cnn3ncccc23)n1 | binding |  | 1 µM | 82
C[C@@H]1CN(c2ccc3ncc(-c4ccc5[nH]nc(C6CC6)c5c4)n3n2)C[C@H](C)O1 | binding | competition with immobilised ligand | 0.5 µM | 23
O=C(NS(=O)(=O)c1ccc(NCC2CCOCC2)c([N+](=O)[O-])c1)c1ccc(N2CCN(Cc3ccc(C(F)(F)F)cc3-c3ccc(Cl)cc3)CC2)cc1Oc1cnc2[nH]ccc2c1 | cell-free assay | competition with immobilised ligand | 1 µM | 96
Nc1ncc2c(n1)-c1c([nH]c3ccc(C#CC4CC4)cc13)CCCC2 | binding | competition with immobilised ligand | 1 µM | 92
CN(C)c1ncc(F)c(-c2cnn3ncccc23)n1 | binding |  | 1 µM | 78
O=C(O)c1cc(-c2ccc(C3CCNCC3)cc2)c2ccc(-c3ccc(C(F)(F)F)cc3)cc2c1 | cell-free assay | competition with immobilised ligand | 1 µM | 82
